High-throughput results from PubChem.
Hits are enriched below; roughly 1.9% of the tested compounds scored in any of these assays.
M5 ag: agonists of human muscarinic M5 receptor (CHRM5) | activation, % at 3 µM | CHO-K1 hM5 cells, Fluo-8 calcium fluorescence; 0% DMSO wells, 100% maximal acetylcholine response | 360,000 tested, 0.19% active | P08912;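 active means activation above the run's mean over test compounds plus 3 SD, cut at about 23% in these data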;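 further: signal is peak over basal fluorescence ratio across the kinetic read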
M5 PAM: positive allosteric modulators of human muscarinic M5 receptor; P08912; CHO-K1 hM5, Fluo-8 calcium, ACh EC20 PAM; 0% = ACh EC20, 100% = ACh EC100; activation, % at 3 µM; 360,000 tested, 0.3% active; AID 624038;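 active means activation above the run cutoff, the mean activation of all test compounds plus 3 SD, cut at about 18% in these data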
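Probe or stimulus: acetylcholine, EC20 level; Assay system: human M5 receptor in CHO-K1 cells; Schedule: compound preincubation 140 s before EC20 acetylcholine addition; Technique: intracellular calcium via Fluo-8 fluorescence; Dosing: single-point, 3 µM nominal; Read-out basis: percent activation from peak-over-basal fluorescence ratio, scaled EC20-to-EC100 acetylcholine; Repeats: one well per compound, no replicates.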
M4 ag: agonists of human muscarinic M4 receptor (CHRM4). P08173. 360,000 tested, 0.14% active. CHO-K1 hM4/Gqi5, Fluo-8 calcium fluorescence; vehicle 0%, full acetylcholine response 100%. activation, % at 3 µM;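 active means activation above the run mean over all test wells plus 3 SD, cut at about 32% in these data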;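 further: peak over basal fluorescence ratio per well then scaled between controls; 0% = DMSO wells and 100% = acetylcholine at EC100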
M5 antag: antagonists of human muscarinic M5 receptor (CHRM5). inhibition, % at 3 µM. P08912. CHO-hM5 cells, Fluo-8 calcium fluorescence, ACh EC80. 360,000 tested, 0.59% active;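 active means inhibition above a per-plate cutoff, the mean of that plate's test compounds plus 3 SD, cut at about 27% in these data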;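 further: 0% = acetylcholine EC80 with DMSO and 100% = DMSO without agonist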
M4 PAM: CHRM4 positive allosteric modulation. activation, % at 3 µM. 360,000 tested, 0.4% active. CHO-K1 hM4/Gqi5, Fluo-8 calcium fluorescence, ACh EC20; 0% = ACh EC20, 100% = maximal ACh. AID 624126. P08173;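 active means activation above its plate's cutoff, the mean activation of sample wells plus 3 SD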
CHRM4 antagonist: antagonists of human muscarinic M4 receptor (CHRM4); CHO-hM4 cells, ACh EC80, Fluo-8 calcium fluorescence; 360,000 tested, 0.73% active; inhibition, % at 3 µM;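 active means inhibition above its plate's cutoff, the mean inhibition of sample wells plus 3 SD, cut at about 27% in these data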;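 further: 0% = acetylcholine EC80 with DMSO and 100% = DMSO without agonist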
* hit, by the source's call.

SMILES	M5 ag	M5 PAM	M4 ag	M5 antag	M4 PAM	CHRM4 antagonist
COCCN(C)Cc1nc(C(c2ccccc2)c2ccccc2)no1	-14	5	-1	4	0	2
Cc1ccc(C2C=CC(C#N)=CN2Cc2ccccc2)cc1 (stereo not given)	-3	-4	0	5	-2	7
C#Cc1ccc(CN2CCC(C(=O)Nc3ccc(Oc4ccccc4)nc3)CC2)cc1	-1	-5	12	5	-6	-3
Brc1ccc(C2=CC(c3cccs3)n3ncnc3N2)cc1 (stereo not given)	27*	-21	37*	14	-29	4
Cc1cccc(C)c1C(OCCN(C)C)C1CCCCC1 (stereo not given)	-9	-19	5	100*	-20	77*
COC(=O)C(Cc1ccc(OC(=O)c2ccc(Cl)cc2)cc1)N1Cc2ccccc2C1=O (stereo not given)	-2	-25	10	30*	-13	28*
CCOC(=O)C1CCCN(C(=S)Nc2ccc(OC)cc2)C1 (stereo not given)	34*	-18	7	7	-10	11
O=C(O)c1cnn(-c2nc(-c3ccc(F)cc3)cs2)c1C(F)(F)F	-3	4	0	-6	23*	-6
Cc1ccc(S(=O)(=O)n2nnc3ccccc32)c(C)c1C	-1	6	2	-3	24*	-2
CCOc1ccc(NCc2cccn2-c2nnc(N3CCC(C(=O)NCCCN4CC(C)CC(C)C4)CC3)s2)cc1 (stereo not given)	-8	-11	4	-11	-13	34*
CN(C)S(=O)(=O)c1ccc(Cl)c(C(=O)Nc2ccccc2[N+](=O)[O-])c1	-2	4	4	-3	0	-14
O=C(CCNC(=O)c1ccc(Br)cc1)NCc1ccco1	3	1	2	-17	5	-5
O=C1NC2(CCCCCC2)C(=O)N1Cc1ccccc1F	-4	-2	0	10	-3	11
CSc1cccc(NC(N)=O)c1	4	8	0	-4	0	-5
Cc1ccc2nc(-c3ccc(NC(=S)NC(=O)CC(C)C)cc3)sc2c1	0	-1	0	-6	10	-1
O=C(NCCc1ccc(Cl)cc1)C1CCCO1 (stereo not given)	-10	-23	0	61*	-19	97*
O=C(O)CSc1nc2ccccc2c(=O)[nH]1	1	24*	0	2	4	-10
O=C(O)C(Cc1c[nH]c2ccccc12)NS(=O)(=O)c1ccc(F)cc1 (stereo not given)	1	0	1	-7	-6	2
O=c1c2ccccc2sc2ccc(NCCCN3CCOCC3)cc12	18	-10	33*	18	0	-15
NNC(=O)CN1C(=O)Nc2ccc(Cl)cc2C1c1ccccc1 (stereo not given)	-7	2	0	4	-16	45*
O=C(NCc1ccncc1)[C@@H]1CCCN1C(=O)[C@H]1CCCN1C(=O)c1ccccc1	3	-1	1	6	1	7
CCC(OC(=O)c1ccco1)C(=O)NCc1ccc(C)cc1 (stereo not given)	-4	-5	0	0	-6	9
COc1cc2c(cc1OC)-c1cc(OCCN3CCOCC3)nc(=O)n1CC2	-6	25*	-1	3	5	-6
Cc1ccc(-c2cc(C(=O)N3CCN(c4ccccc4O)CC3)c3ccccc3n2)cc1	6	-16	8	9	-6	-6
Cc1nc(NC(=O)C(C)(C)C)sc1-c1csc(N)n1	1	2	0	5	4	-15
CC(=O)NC(c1ccccc1)c1nc(-c2cc3ccccc3o2)cs1 (stereo not given)	-1	-3	1	0	-2	-5
CCC(C)CN1C(=O)CN(S(C)(=O)=O)CC1(C)C(=O)NC(C)C (stereo not given)	3	8	3	-9	5	-12
O=[N+]([O-])c1ccc(Nc2ccccc2)c2nonc12	7	-8	21	-1	-11	-8
